Laboratory results taken from ChEMBL document CHEMBL4270638, “Sulfonyl-containing phenyl-pyrrolyl pentane analogues: Novel non-secosteroidal vitamin D receptor modulators with favorable physicochemical properties, pharmacokinetic properties and anti-tumor activity” (Eur J Med Chem, 2018).
Values after ≈ are worked out from the molar mass of the structure shown. Active and inactive are the calls of the source. The rule behind the calls is not given here.

Tests used:
[1] = test system: MCF7; assay: Antiproliferative activity against human MCF7 cells after 24 hrs by MTT assay; type: functional, cell-based; conditions: MCF7, 24 h
[2] = test system: MCF7; assay: Induction of apoptosis in human MCF7 cells expressing scrambled siRNA assessed as live cells at 1 uM after 24 hrs by Annexin-V-FITC/propidium iodide staining based flow cytometry (reference value: 97.93%); type: functional
[3] = Half life in rat liver microsomes in presence of NADPH by HPLC method; type: ADME, microsome
In short: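 Compounds incubated with rat liver microsomes plus NADPH. Remaining compound quantified by HPLC at 0, 5, 10, 20, 30, 45, 60 and 90 min, and half-life calculated.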

[4] = AUC in Sprague-Dawley rat at 5 mg/kg, iv by HPLC method; type: ADME, organism-based; conditions: in vivo
In short: (§1)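 Male Sprague-Dawley rats, 180–220 g, n = 3 per group. Dosed iv at 5 mg/kg or ip at 20 mg/kg in ethanol/EL/saline (1:1:18). Plasma sampled at 0, 0.083, 0.167, 0.25, 0.5, 1, 2, 4, 8, 12 and 24 h and centrifuged 12000 rpm for 10 min. Plasma drug measured by HPLC; parameters by PK modelling; mean ± SD.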

[5] = Half life in Sprague-Dawley rat at 20 mg/kg, ip by HPLC method; type: ADME, organism-based; conditions: in vivo; in short: as §1
[6] = test system: PC-3; assay: Antiproliferative activity against human PC3 cells after 24 hrs by MTT assay; type: functional, cell-based; conditions: PC-3, 24 h
[7] = test system: MCF7; assay: Induction of apoptosis in human MCF7 cells expressing scrambled siRNA assessed as late apoptotic cells at 1 uM after 24 hrs by Annexin-V-FITC/propidium iodide staining based flow cytometry (reference value: 0.98%); type: functional
[8] = test system: MCF7; assay: Cell cycle arrest in human MCF7 cells expressing scrambled siRNA assessed as accumulation at S phase at 1 uM after 24 hrs by propidium iodide staining based flow cytometry (reference value: 29.79%); type: functional
[9] = target: T1, Vitamin D3 receptor (Homo sapiens, UniProt P11473); assay: Displacement of fluormone VDR red from human full-length VDR after 4 hrs by fluorescence polarization assay
T1 sequence (P11473 whole entry): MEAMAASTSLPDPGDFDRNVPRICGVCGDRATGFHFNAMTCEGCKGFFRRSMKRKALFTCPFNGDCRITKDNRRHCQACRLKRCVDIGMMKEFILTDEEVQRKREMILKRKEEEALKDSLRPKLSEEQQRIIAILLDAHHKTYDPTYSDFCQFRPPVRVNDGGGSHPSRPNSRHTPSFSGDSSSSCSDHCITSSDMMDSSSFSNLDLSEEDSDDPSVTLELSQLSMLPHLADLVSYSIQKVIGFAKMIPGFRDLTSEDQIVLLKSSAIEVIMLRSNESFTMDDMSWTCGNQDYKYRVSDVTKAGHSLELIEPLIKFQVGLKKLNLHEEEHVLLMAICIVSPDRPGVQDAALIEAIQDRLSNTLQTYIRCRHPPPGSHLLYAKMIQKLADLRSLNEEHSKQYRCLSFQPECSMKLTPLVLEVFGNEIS

[10] = test system: MCF7; assay: Antitumor activity against human MCF7 cells xenografted in Balb/c nude mouse assessed as reduction in tumor growth at 10 mg/kg, ip administered three times a week for three weeks starting from day 7 after tumor cell inoculation; type: functional, organism-based
In short: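 […] BALB/c-nu mice, 10 weeks old. 1×10^7 MCF-7 cells injected into the left fourth mammary fat pad; dosing began at about 50 mm3 tumour volume (day 7), n = 5 per group. Dosed ip at 10 mg/kg in ethanol/EL/saline 1:1:18, three times weekly for three weeks. Tumour volume by calipers = length × width² × 0.5; tumour weight and body weight recorded.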

[11] = test system: MCF7; assay: Cell cycle arrest in human MCF7 cells expressing VDR siRNA assessed as accumulation at S phase at 1 uM after 24 hrs by propidium iodide staining based flow cytometry (reference value: 32%); type: functional
[12] = target: T2, Retinoic acid receptor RXR-alpha/Vitamin D3 receptor (Homo sapiens, UniProt P11473+P19793); assay: Transactivation of recombinant human VDR/RXRalpha expressed in HEK293 cells after 24 hrs by Dual-luciferase reporter gene assay; type: cell-based
T2 sequence (P11473 whole entry): T1 sequence (P11473 whole entry)
T2 sequence (P19793 whole entry): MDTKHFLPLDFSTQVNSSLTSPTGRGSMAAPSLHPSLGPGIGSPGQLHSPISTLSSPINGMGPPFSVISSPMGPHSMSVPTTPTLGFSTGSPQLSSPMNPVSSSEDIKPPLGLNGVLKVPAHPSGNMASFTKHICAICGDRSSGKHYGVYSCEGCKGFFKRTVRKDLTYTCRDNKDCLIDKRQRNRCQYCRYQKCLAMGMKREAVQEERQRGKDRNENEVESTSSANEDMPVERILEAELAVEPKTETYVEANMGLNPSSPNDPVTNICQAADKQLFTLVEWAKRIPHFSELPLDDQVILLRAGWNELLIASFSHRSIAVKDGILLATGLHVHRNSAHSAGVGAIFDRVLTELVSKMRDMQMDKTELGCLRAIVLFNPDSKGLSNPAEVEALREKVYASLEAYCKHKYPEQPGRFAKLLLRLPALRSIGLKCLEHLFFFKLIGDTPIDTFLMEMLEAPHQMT

[13] = test system: MCF7; assay: Cell cycle arrest in human MCF7 cells expressing VDR siRNA assessed as accumulation at G2/M phase at 1 uM after 24 hrs by propidium iodide staining based flow cytometry (reference value: 17.57%); type: functional
[14] = test system: MCF7; assay: Induction of apoptosis in human MCF7 cells expressing scrambled siRNA assessed as early apoptotic cells at 1 uM after 24 hrs by Annexin-V-FITC/propidium iodide staining based flow cytometry (reference value: 0.93%); type: functional
[15] = test system: MCF7; assay: Induction of apoptosis in human MCF7 cells expressing VDR siRNA assessed as live cells at 1 uM after 24 hrs by Annexin-V-FITC/propidium iodide staining based flow cytometry (reference value: 98.35%); type: functional
[16] = test system: MCF7; assay: Induction of apoptosis in human MCF7 cells expressing VDR siRNA assessed as necrotic cells at 1 uM after 24 hrs by Annexin-V-FITC/propidium iodide staining based flow cytometry (reference value: 0.15%); type: functional
[17] = Half life in Sprague-Dawley rat at 5 mg/kg, iv by HPLC method; type: ADME, organism-based; conditions: in vivo; in short: as §1
[18] = Clearance in Sprague-Dawley rat at 20 mg/kg, ip by HPLC method; type: ADME, organism-based; conditions: in vivo; in short: as §1
[19] = Bioavailability in Sprague-Dawley rat at 20 mg/kg, ip by HPLC method; type: ADME, organism-based; conditions: in vivo; in short: as §1
[20] = AUC in Sprague-Dawley rat at 20 mg/kg, ip by HPLC method; type: ADME, organism-based; conditions: in vivo; in short: as §1
[21] = test system: MCF7; assay: Induction of apoptosis in human MCF7 cells expressing VDR siRNA assessed as late apoptotic cells at 1 uM after 24 hrs by Annexin-V-FITC/propidium iodide staining based flow cytometry (reference value: 1.01%); type: functional
[22] = test system: MCF7; assay: Cell cycle arrest in human MCF7 cells expressing VDR siRNA assessed as accumulation at G0/G1 phase at 1 uM after 24 hrs by propidium iodide staining based flow cytometry (reference value: 49.17%); type: functional
[23] = Mean residence time in Sprague-Dawley rat at 5 mg/kg, iv by HPLC method; type: ADME, organism-based; conditions: in vivo; in short: as §1
[24] = Clearance in Sprague-Dawley rat at 5 mg/kg, iv by HPLC method; type: ADME, organism-based; conditions: in vivo; in short: as §1
[25] = test system: MCF7; assay: Antiproliferative activity against human MCF7 cells expressing VDR siRNA assessed as reduction in BrdU incorporation after 16 hrs by ELISA; type: functional, cell-based; conditions: MCF7, 16 h
[26] = test system: MCF7; assay: Cell cycle arrest in human MCF7 cells expressing scrambled siRNA assessed as accumulation at G2/M phase at 1 uM after 24 hrs by propidium iodide staining based flow cytometry (reference value: 19.6%); type: functional
[27] = test system: MCF7; assay: Cell cycle arrest in human MCF7 cells expressing scrambled siRNA assessed as accumulation at G0/G1 phase at 1 uM after 24 hrs by propidium iodide staining based flow cytometry (reference value: 49.28%); type: functional
[28] = test system: MCF7; assay: Induction of apoptosis in human MCF7 cells expressing scrambled siRNA assessed as necrotic cells at 1 uM after 24 hrs by Annexin-V-FITC/propidium iodide staining based flow cytometry (reference value: 0.16%); type: functional
[29] = test system: MCF7; assay: Induction of apoptosis in human MCF7 cells expressing VDR siRNA assessed as early apoptotic cells at 1 uM after 24 hrs by Annexin-V-FITC/propidium iodide staining based flow cytometry (reference value: 0.49%); type: functional
[30] = test system: BXPC-3; assay: Antiproliferative activity against human BxPC3 cells after 24 hrs by MTT assay; type: functional, cell-based; conditions: BXPC-3, 24 h
[31] = Mean residence time in Sprague-Dawley rat at 20 mg/kg, ip by HPLC method; type: ADME, organism-based; conditions: in vivo; in short: as §1
[32] = Solubility of the compound in water at pH 7.4 by HPLC method; type: physicochemical
In short: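 Aqueous solubility measured at pH 7.4, with samples quantified by HPLC.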

SMILES | IC50 [1] | Activity [2] | half-life [3] | IC50 [6] | Activity [7] | Activity [8] | Activity [11] | Activity [13] | Activity [14] | Activity [15] | Activity [16] | Activity [21] | Activity [22] | Activity [26] | Activity [27] | Activity [28] | Activity [29] | IC50 [30] | solubility [32] | also measured
CCn1c(C(=O)N[C@@H](C)CO)ccc1C(CC)(CC)c1ccc(OCC(O)C(C)(C)C)c(C)c1 (some centres undefined) | 18.2 µM | 95.55% | 0.429 h | 8.5 µM | 2.88% | 31.41% | 29.44% | 18.59% | 1.31% | 96.87% | 0.35% | 1.79% | 51.05% | 11.69% | 55.43% | 0.26% | 0.99% | 15.8 µM | 1.7 µg/mL (≈ 3.6 µM) | AUC [4]: 4650 ng·h/mL; half-life [5]: 3.47 h; IC50 [9]: 0.115 µM; Activity [10]: Active; EC50 [12]: 0.00681 µM; half-life [17]: 2.89 h; CL/F [18]: 55.2 mL/min; bioavailability [19]: 32.5%; AUC [20]: 6040 ng·h/mL; MRT [23]: 5.54 h; clearance [24]: 18 mL/min; IC50 [25]: > 50 µM; MRT [31]: 5.5 h
CCN(CC)CCNC(=O)c1cc(C(CC)(CC)c2ccc(OCSc3ccccc3)c(C)c2)cn1CC | 4.7 µM | 94.44% | 1.19 h | 2.62 µM | 3.65% | 31.75% | 30.97% | 17.3% | 1.01% | 97.14% | 0.37% | 1.91% | 50.29% | 11.15% | 55.79% | 0.9% | 0.58% | 5.37 µM | 0.6 µg/mL (≈ 1.12 µM) | 
CCN(CC)CCNC(=O)c1ccc(C(CC)(CC)c2ccc(OCSc3ccccc3)c(C)c2)n1CC | 4.9 µM | 96.21% | 0.895 h | 2.23 µM | 2.85% | 31.59% | 30.12% | 17.07% | 0.59% | 97.03% | 0.47% | 1.78% | 51.65% | 11.15% | 55.65% | 0.35% | 0.71% | 5.67 µM | 25.6 µg/mL (≈ 47.8 µM) | 
CCN(CC)CCNC(=O)c1cc(C(CC)(CC)c2ccc(OCSC)c(C)c2)cn1CC | 4.64 µM | 95.2% | 0.802 h | 9.54 µM | 3.24% | 30.52% | 30.37% | 16.92% | 1.17% | 96.68% | 0.5% | 1.91% | 51.44% | 12.37% | 55.62% | 0.39% | 0.91% | 4.11 µM | 198 µg/mL (≈ 418 µM) | 
